Experimental data taken from ChEMBL document CHEMBL5058577, “EUbOPEN Chemogenomics Library 2 (Multiplex)” (2022).

Test system: Fibroblast
Assay: Multiplex assay against human fibroblast
Format: toxicity, cell-based
Method in brief: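 At seeding, live cells were stained with Hoechst33342, BioTracker Green Microtubule Cytoskeleton Dye, MitoTracker Red and Annexin V Alexa Fluor 680. After compound addition they were imaged on a CQ1 microscope at 37°C and 5% CO2, and CellPathfinder machine-learning gating sorted them into Hoechst high-intensity objects or normal cells, with normal cells further split into healthy, pyknosed or fragmented nuclei and pyknosed cells into mitotic or apoptotic. Tubulin, mitochondrial-mass and membrane-permeability phenotypes are given as per cents of cells with healthy nuclei.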

[1] = 12 h, 1 µM, compound concentration 1 uM, replicate 1
[2] = 12 h, 1 µM, compound concentration 1 uM, replicate 2
[3] = 12 h, 10 µM, compound concentration 10 uM, replicate 1
[4] = 12 h, 10 µM, compound concentration 10 uM, replicate 2
[5] = 24 h, 1 µM, compound concentration 1 uM, replicate 1
[6] = 24 h, 1 µM, compound concentration 1 uM, replicate 2
[7] = 24 h, 10 µM, compound concentration 10 uM, replicate 1
[8] = 24 h, 10 µM, compound concentration 10 uM, replicate 2
[9] = 48 h, 1 µM, compound concentration 1 uM, replicate 1
[10] = 48 h, 1 µM, compound concentration 1 uM, replicate 2
[11] = 48 h, 10 µM, compound concentration 10 uM, replicate 1
[12] = 48 h, 10 µM, compound concentration 10 uM, replicate 2

O=C(O)CCC/C=C\CC1C(O)CC(O)C1/C=C/C(O)COc1cccc(Cl)c1 (centres undefined) [CLOPROSTENOL]
Population Apoptotic (%) [1]: 41% | Population Fragmented Nuclei (%) [1]: 15% | Population Healthy Nuclei (%) [1]: 68% | Population Hoechst High Intensity Objects (%) [1]: 0% | Population Membrane Permeable-Phenotype (%) [1]: 0% | Population Mitochondria Different-Phenotype (%) [1]: 2% | Population Mitotic Cells (%) [1]: 58% | Population Normal (%) [1]: 100% | Population Pyknosed Nuclei (%) [1]: 15% | Population Tubulin-Different-Phenotype (%) [1]: 22% | Total Cell Count [1]: 153 | Population Apoptotic (%) [2]: 20% | Population Fragmented Nuclei (%) [2]: 22% | Population Healthy Nuclei (%) [2]: 52% | Population Hoechst High Intensity Objects (%) [2]: 2% | Population Membrane Permeable-Phenotype (%) [2]: 8% | Population Mitotic Cells (%) [2]: 80% | Population Normal (%) [2]: 97% | Population Pyknosed Nuclei (%) [2]: 25% | Population Tubulin-Different-Phenotype (%) [2]: 52% | Total Cell Count [2]: 141 | Population Apoptotic (%) [3]: 38% | Population Fragmented Nuclei (%) [3]: 23% | Population Healthy Nuclei (%) [3]: 58% | Population Hoechst High Intensity Objects (%) [3]: 12% | Population Membrane Permeable-Phenotype (%) [3]: 0% | Population Mitochondria Different-Phenotype (%) [3]: 4% | Population Mitotic Cells (%) [3]: 61% | Population Normal (%) [3]: 87% | Population Pyknosed Nuclei (%) [3]: 18% | Population Tubulin-Different-Phenotype (%) [3]: 31% | Total Cell Count [3]: 212 | Population Apoptotic (%) [4]: 23% | Population Healthy Nuclei (%) [4]: 43% | Population Hoechst High Intensity Objects (%) [4]: 4% | Population Membrane Permeable-Phenotype (%) [4]: 11% | Population Mitochondria Different-Phenotype (%) [4]: 9% | Population Mitotic Cells (%) [4]: 76% | Population Normal (%) [4]: 95% | Population Pyknosed Nuclei (%) [4]: 34% | Population Tubulin-Different-Phenotype (%) [4]: 53% | Total Cell Count [4]: 105 | Population Apoptotic (%) [5]: 41% | Population Fragmented Nuclei (%) [5]: 19% | Population Healthy Nuclei (%) [5]: 62% | Population Hoechst High Intensity Objects (%) [5]: 0% | Population Membrane Permeable-Phenotype (%) [5]: 1% | Population Mitochondria Different-Phenotype (%) [5]: 3% | Population Mitotic Cells (%) [5]: 58% | Population Normal (%) [5]: 99% | Population Pyknosed Nuclei (%) [5]: 18% | Population Tubulin-Different-Phenotype (%) [5]: 26% | Total Cell Count [5]: 161 | Population Apoptotic (%) [6]: 18% | Population Fragmented Nuclei (%) [6]: 27% | Population Healthy Nuclei (%) [6]: 49% | Population Hoechst High Intensity Objects (%) [6]: 3% | Population Membrane Permeable-Phenotype (%) [6]: 7% | Population Mitochondria Different-Phenotype (%) [6]: 5% | Population Mitotic Cells (%) [6]: 81% | Population Normal (%) [6]: 96% | Population Pyknosed Nuclei (%) [6]: 23% | Population Tubulin-Different-Phenotype (%) [6]: 53% | Total Cell Count [6]: 144 | Population Apoptotic (%) [7]: 41% | Population Fragmented Nuclei (%) [7]: 24% | Population Healthy Nuclei (%) [7]: 57% | Population Hoechst High Intensity Objects (%) [7]: 12% | Population Membrane Permeable-Phenotype (%) [7]: 2% | Population Mitochondria Different-Phenotype (%) [7]: 3% | Population Mitotic Cells (%) [7]: 58% | Population Normal (%) [7]: 87% | Population Pyknosed Nuclei (%) [7]: 18% | Population Tubulin-Different-Phenotype (%) [7]: 24% | Total Cell Count [7]: 218 | Population Apoptotic (%) [8]: 59% | Population Fragmented Nuclei (%) [8]: 28% | Population Healthy Nuclei (%) [8]: 50% | Population Hoechst High Intensity Objects (%) [8]: 3% | Population Membrane Permeable-Phenotype (%) [8]: 7% | Population Mitotic Cells (%) [8]: 40% | Population Normal (%) [8]: 96% | Population Pyknosed Nuclei (%) [8]: 21% | Population Tubulin-Different-Phenotype (%) [8]: 57% | Total Cell Count [8]: 107 | Population Apoptotic (%) [9]: 65% | Population Fragmented Nuclei (%) [9]: 21% | Population Healthy Nuclei (%) [9]: 59% | Population Hoechst High Intensity Objects (%) [9]: 2% | Population Membrane Permeable-Phenotype (%) [9]: 2% | Population Mitochondria Different-Phenotype (%) [9]: 2% | Population Mitotic Cells (%) [9]: 34% | Population Normal (%) [9]: 97% | Population Pyknosed Nuclei (%) [9]: 19% | Population Tubulin-Different-Phenotype (%) [9]: 25% | Total Cell Count [9]: 156 | Population Apoptotic (%) [10]: 36% | Population Fragmented Nuclei (%) [10]: 37% | Population Healthy Nuclei (%) [10]: 43% | Population Hoechst High Intensity Objects (%) [10]: 3% | Population Membrane Permeable-Phenotype (%) [10]: 12% | Population Mitochondria Different-Phenotype (%) [10]: 10% | Population Mitotic Cells (%) [10]: 64% | Population Normal (%) [10]: 96% | Population Pyknosed Nuclei (%) [10]: 18% | Population Tubulin-Different-Phenotype (%) [10]: 63% | Total Cell Count [10]: 137 | Population Apoptotic (%) [11]: 46% | Population Fragmented Nuclei (%) [11]: 25% | Population Healthy Nuclei (%) [11]: 57% | Population Hoechst High Intensity Objects (%) [11]: 13% | Population Membrane Permeable-Phenotype (%) [11]: 0% | Population Mitochondria Different-Phenotype (%) [11]: 2% | Population Mitotic Cells (%) [11]: 53% | Population Normal (%) [11]: 86% | Population Pyknosed Nuclei (%) [11]: 16% | Population Tubulin-Different-Phenotype (%) [11]: 30% | Total Cell Count [11]: 205 | Population Apoptotic (%) [12]: 55% | Population Fragmented Nuclei (%) [12]: 41% | Population Healthy Nuclei (%) [12]: 49% | Population Hoechst High Intensity Objects (%) [12]: 8% | Population Membrane Permeable-Phenotype (%) [12]: 4% | Population Mitochondria Different-Phenotype (%) [12]: 4% | Population Mitotic Cells (%) [12]: 44% | Population Normal (%) [12]: 91% | Population Pyknosed Nuclei (%) [12]: 9% | Population Tubulin-Different-Phenotype (%) [12]: 61% | Total Cell Count [12]: 108
